Source: publication PMC4346016 (Drug Design, Development and Therapy, 2015)
Read-outs that look alike come from different tables or passages of the source.

How the values were obtained:
[1] = cited from earlier work
[2] = integrated analysis of five trials, 6,081 patients; cited from earlier work
[3] = assay type: in vivo, human; details: for AUClast geometric mean ratio (90% CI): dapoxetine with udenafil combined therapy/dapoxetine monotherapy; for half-life: t1/2β
Outline: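 Six-sequence, three-period crossover in healthy men aged 20–45, fasted, with a 7-day washout. Single oral doses of dapoxetine 60 mg alone or with udenafil 200 mg. EDTA plasma was sampled from predose to 48 h. Parent and desmethyl metabolite were measured by UPLC-MS/MS with deuterated internal standards. Non-compartmental analysis: AUClast by trapezoidal rule, AUC0~∞ = AUClast + Clast/λz, CL/F = dose/AUC0~∞. Ratios from log-transformed mixed-model ANOVA with 90% CI.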

[4] = Tolerability / adverse drug reactions in healthy male subjects; assay type: in vivo, human; details: for Abdominal discomfort: number of events / Abdominal discomfort: number of subjects / Adverse drug reactions, total: number of events / Decreased appetite: number of events / Decreased appetite: number of subjects / Diarrhea: number of events / Diarrhea: number of subjects / Dizziness: number of events / Dizziness: number of subjects / Headache: number of events / Headache: number of subjects / Insomnia: number of events / Insomnia: number of subjects / Nausea: number of events / Nausea: number of subjects / Ocular hyperemia: number of events / Ocular hyperemia: number of subjects / Somnolence: number of events / Somnolence: number of subjects / Suicidal ideation: number of events / Suicidal ideation: number of subjects / Vomiting: number of events / Vomiting: number of subjects / hyperhidrosis: number of events / hyperhidrosis: number of subjects / Adverse drug reactions, total: number of subjects: n=23 per treatment; for Adverse drug reactions, total: number of subjects / tolerability: udenafil 200 mg, dapoxetine 60 mg; for tolerability: alone or concomitantly, single oral doses
Outline: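 Safety was monitored through each 48 h period and at follow-up 5–9 days after the last dose. Assessments were vital signs, 12-lead ECGs, hematology, blood chemistry, urinalysis, physical examinations and adverse-event monitoring. Each event was recorded with its symptoms/signs, duration, intensity, relation to study drug, action taken, outcome and seriousness. Counts are given as subjects and as events.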

[5] = cited from earlier work; remark: listed apart in the source
[6] = assay type: in vivo, human; details: two-compartment model, WinNonlin
[7] = rats; cited from earlier work
[8] = assay type: in vivo, human; details: for half-life: t1/2β; for half-life / CL/F: mean ± SD; for half-life / Tmax / CL/F: n=22; for Tmax: median (min, max); for pharmacokinetic interaction with dapoxetine: single oral doses; for AUClast geometric mean ratio (90% CI): udenafil with dapoxetine combined therapy/udenafil monotherapy
Outline: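 Crossover in healthy fasted men: single oral udenafil 200 mg alone or with dapoxetine 60 mg, with 240 mL water and a 1-week washout. Blood was taken 0.25–48 h postdose into EDTA and spun at 1,800 g, 4°C. Udenafil (5.0–2,000.0 ng/mL) and DA-8164 (0.25–100.00 ng/mL) were measured by UPLC-MS/MS. Non-compartmental AUC and CL/F were derived. Geometric mean ratios with 90% CI came from log-transformed mixed-model ANOVA.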

[9] = cited from earlier work; remark: listed apart in the source
[10] = cited from earlier work; remark: listed apart in the source
[11] = cited from earlier work; remark: listed apart in the source
[12] = combined therapy/dapoxetine monotherapy
[13] = male, human, plasma, oral, 60 mg
[14] = combined therapy/udenafil monotherapy
[15] = male, human, plasma, oral, 200 mg
[16] = male, human, plasma, oral, 200 mg, udenafil 200 mg alone
[17] = male, human, plasma, oral, udenafil 200 mg + dapoxetine 60 mg
[18] = udenafil 200 mg + dapoxetine 60 mg

## CN(C)[C@@H](CCOc1cccc2ccccc12)c1ccccc1 [Dapoxetine]
[1]; biphasic elimination
  initial half-life: approximately 1.4 hours
[1]; by 24 hours after drug administration
  plasma concentration as share of peak concentration: approximately 5%
[1]
  Tmax: 1.0 to 1.3 h
[2]
  PE profile measures compared with placebo: improved significantly
[3]; [12]
  AUC0~∞ geometric mean ratio (90% CI): 1.117 (1.048–1.191)
  CL/F geometric mean ratio (90% CI): 0.895 (0.840–0.954)
  Cmax geometric mean ratio (90% CI): 0.837 (0.758–0.925)
  t1/2β geometric mean ratio (90% CI): 0.947 (0.873–1.028)
[3]; combined therapy/dapoxetine monotherapy, listed as dapoxetine
  Cmax geometric mean ratio (90% CI): 0.837
[3]; dapoxetine 60 mg + udenafil 200 mg, mean ± SD, n=20
  CL/F: 26.59 ± 9.22 L/h
[3]; dapoxetine 60 mg alone, mean ± SD, n=20
  CL/F: 30.41 ± 11.99 L/h
[3]; dapoxetine 60 mg alone, median (min, max), n=20
  Tmax: 1.00 (0.50, 2.00) h
[3]
  AUClast geometric mean ratio (90% CI): 1.125 (1.044–1.213)
[3]; listed as dapoxetine
  AUClast geometric mean ratio (90% CI): 1.125
[3]; [13]
  AUC(0-inf): 2360 ng·h/mL
  Cmax: 437 ± 143 ng/mL
  Tmax: 1 h
[3]; male, human, plasma, oral, 60 mg, dapoxetine 60 mg alone, mean ± SD, n=20
  half-life: 16.2 ± 6.72 h
[3]; male, human, plasma, oral, span over dapoxetine alone and with udenafil
  half-life: 15.3 to 16.2 h
[3]; male, human, plasma, po, 60 mg
  AUC(0-t): 2100 ng·h/mL
[4]
  Abdominal discomfort: number of events: 1 (1)
  Abdominal discomfort: number of subjects: 1 (1)
  Adverse drug reactions, total: number of events: 24
  Decreased appetite: number of events: 0 (0)
  Decreased appetite: number of subjects: 0 (0)
  Diarrhea: number of events: 2 (2)
  Diarrhea: number of subjects: 2 (2)
  Dizziness: number of events: 5 (5)
  Dizziness: number of subjects: 5 (5)
  Headache: number of events: 2 (2)
  Headache: number of subjects: 2 (2)
  Insomnia: number of events: 0 (0)
  Insomnia: number of subjects: 0 (0)
  Nausea: number of events: 11 (11)
  Nausea: number of subjects: 11 (11)
  Ocular hyperemia: number of events: 0 (0)
  Ocular hyperemia: number of subjects: 0 (0)
  Somnolence: number of events: 1 (1)
  Somnolence: number of subjects: 1 (1)
  Suicidal ideation: number of events: 0 (0)
  Suicidal ideation: number of subjects: 0 (0)
  Vomiting: number of events: 2 (2)
  Vomiting: number of subjects: 2 (2)
  hyperhidrosis: number of events: 0 (0)
  hyperhidrosis: number of subjects: 0 (0)
  Adverse drug reactions, total: number of subjects: 12
  tolerability: well tolerated
[5]
  increase in AUC of active moiety with ketoconazole: 88%
  increase in Cmax of active moiety with ketoconazole: 23%
  increase in parent drug AUC with ketoconazole: 99%
  increase in parent drug Cmax with ketoconazole: 35%

## CCCOc1ccc(S(=O)(=O)NCCC2CCCN2C)cc1-c1nc2c(CCC)nn(C)c2c(=O)[nH]1 (centres unmarked) [Udenafil]
[6]; combined therapy with dapoxetine
  absorption rate constant (ka): 0.50 ± 0.17 h⁻¹
[6]; monotherapy
  absorption rate constant (ka): 0.84 ± 0.29 h⁻¹
[7]
  absolute oral bioavailability: 38.0%–55.6
[8]; [14]
  AUC0~∞ geometric mean ratio (90% CI): 0.923 (0.867–0.983)
  CL/F geometric mean ratio (90% CI): 1.084 (1.017–1.154)
  Cmax geometric mean ratio (90% CI): 0.864 (0.789–0.947)
  t1/2β geometric mean ratio (90% CI): 0.984 (0.948–1.022)
[8]; combined therapy/udenafil monotherapy, listed as udenafil
  Cmax geometric mean ratio (90% CI): 0.864
[8]; [15]
  AUC(0-inf): 4930 ng·h/mL
  Cmax: 693 ± 206 ng/mL
[8]; [16]
  half-life: 11 ± 1.64 h
  Tmax: 1 h
[8]; [17]
  half-life: 10.8 ± 1.27 h
  Tmax: 2 h
[8]; male, human, plasma, po, 200 mg
  AUC(0-t): 4730 ng·h/mL
[8]; [18]
  pharmacokinetic interaction with dapoxetine: no clinically significant pharmacokinetic interactions
  CL/F: 47.31 ± 14.07 L/h
[8]; udenafil 200 mg + dapoxetine 60 mg, listed as udenafil
  pharmacokinetic interaction with dapoxetine: no significant pharmacokinetic interactions
[8]; udenafil 200 mg alone
  CL/F: 43.69 ± 12.21 L/h
[8]
  AUClast geometric mean ratio (90% CI): 0.923 (0.863–0.987)
[8]; listed as udenafil
  AUClast geometric mean ratio (90% CI): 0.923
[4]
  Abdominal discomfort: number of events: 0 (0)
  Abdominal discomfort: number of subjects: 0 (0)
  Adverse drug reactions, total: number of events: 4
  Decreased appetite: number of events: 1 (1)
  Decreased appetite: number of subjects: 1 (1)
  Diarrhea: number of events: 0 (0)
  Diarrhea: number of subjects: 0 (0)
  Dizziness: number of events: 1 (1)
  Dizziness: number of subjects: 1 (1)
  Headache: number of events: 0 (0)
  Headache: number of subjects: 0 (0)
  Insomnia: number of events: 1 (1)
  Insomnia: number of subjects: 1 (1)
  Nausea: number of events: 0 (0)
  Nausea: number of subjects: 0 (0)
  Ocular hyperemia: number of events: 1 (1)
  Ocular hyperemia: number of subjects: 1 (1)
  Somnolence: number of events: 0 (0)
  Somnolence: number of subjects: 0 (0)
  Suicidal ideation: number of events: 0 (0)
  Suicidal ideation: number of subjects: 0 (0)
  Vomiting: number of events: 0 (0)
  Vomiting: number of subjects: 0 (0)
  hyperhidrosis: number of events: 0 (0)
  hyperhidrosis: number of subjects: 0 (0)
  Adverse drug reactions, total: number of subjects: 3
  tolerability: well tolerated
[9]; oral
  terminal half-life (t1/2β): 7.3 to 12.1 h
  time to reach peak concentration (tmax): 0.8 to 1.3 h
[9]; previously reported
  ka: 0.70 ± 0.26 h⁻¹
[10]
  increase of mean AUClast on co-administration of ketoconazole: 3.2 fold
  increase of mean Cmax on co-administration of ketoconazole: 1.9 fold
[10]; udenafil administered alone
  metabolic AUC ratio: 1.71
[10]; udenafil in combination with ketoconazole
  metabolic AUC ratio: 0.19

## CN1CC(=O)N2[C@H](c3ccc4c(c3)OCO4)c3[nH]c4ccccc4c3C[C@@H]2C1=O [tadalafil]
[11]
  pharmacokinetic interaction with dapoxetine: no clinically significant pharmacokinetic interactions
